From ChEMBL document CHEMBL1132721, “Cyclobutane quisqualic acid analogues as selective mGluR5a metabotropic glutamic acid receptor ligands” (J Med Chem, 1999)

What was measured:
[1] = species: Rattus norvegicus; experiment: Inhibition of the sensitization of CA1 pyramidal neurons to depolarization by L-AP6 after reversal with L-alpha-AA; type: functional, organism-based; conditions: Pyramidal neuron
[2] = target: T1, Glutamate receptor ionotropic, AMPA (Rattus norvegicus, UniProt P19490+P19491+P19492+P19493); experiment: Inhibition of Ionotropic glutamate receptor AMPA mediated depolarization by the compound at a concentration of 200 uM after 20 minutes in rat
[3] = target: Metabotropic glutamate receptor 5 (Homo sapiens, UniProt P41594); experiment: Compound was tested for the stimulation of Phosphoinositide (PI) hydrolysis in BHK cells expressing mGluR5a receptor; type: functional, cell-based
Outline: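 BHK570 cells stably expressing mGluR5a, kept under 2 μM methotrexate selection in DMEM with 5% heat-inactivated FBS, 2 mM glutamine and 5% CO2. Grown to 60–90% confluence, then labelled 16–20 h with 1 μCi/mL [3H]-myo-inositol. PI hydrolysis was measured by the Thomsen method and normalized to 100 000 DPM of total incorporated label. Mean ± SEM of 3–6 experiments; EC50 from concentration–response curves.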

[4] = species: Rattus norvegicus; experiment: Inhibition of the sensitization of CA1 pyramidal neurons to depolarization by L-AP6 by the compound at a concentration of 200 uM before 20 minutes; type: functional, organism-based; conditions: Pyramidal neuron
[5] = species: Rattus norvegicus; experiment: Compound was tested for the stimulation of Phosphoinositide (PI) hydrolysis in rat hippocampus; type: functional, organism-based
Outline: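 Slices of neonatal (6–11-day-old) Sprague–Dawley rat hippocampus, labelled with [3H]-myo-inositol. Inositol phosphate accumulation was expressed per 100 000 DPM of total incorporated radiolabel (lipid plus soluble IP fraction) under basal conditions. Concentration–response data were fit with Hill coefficient 1. Mean ± SEM of four experiments.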

[6] = species: Rattus norvegicus; experiment: Inhibition of the sensitization of CA1 pyramidal neurons to depolarization by L-AP6 by the compound at a concentration of 200 uM after 20 minutes; type: functional, organism-based; conditions: Pyramidal neuron
[7] = species: Rattus norvegicus; experiment: Inhibition of the sensitization of CA1 pyramidal neurons to depolarization by L-AP6 by the compound at a concentration of 400 uM after 20 minutes; type: functional, organism-based; conditions: Pyramidal neuron
[8] = target: T1, Glutamate receptor ionotropic, AMPA; experiment: Inhibition of Ionotropic glutamate receptor AMPA mediated depolarization by the compound at a concentration of 400 uM after 20 minutes in rat
[9] = species: Rattus norvegicus; experiment: Inhibition of the sensitization of CA1 pyramidal neurons to depolarization by L-AP6 by the compound at a concentration of 400 uM before 20 minutes; type: functional, organism-based; conditions: Pyramidal neuron
[10] = species: Rattus norvegicus; experiment: Inhibition of the sensitization of CA1 pyramidal neurons to depolarization by L-AP6 after reversal with L-alpha-AA by the compound at a concentration of 16 uM after 4 minutes; type: functional, organism-based; conditions: Pyramidal neuron
Outline: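 Rat hippocampal slices. The sensitization was reversed by treating the slices with 2 mM L-α-aminoadipic acid for 10 min.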

[11] = species: Rattus norvegicus; experiment: Inhibition of the sensitization of CA1 pyramidal neurons to depolarization by L-AP6 by the compound at a concentration of 16 uM after 4 minutes; type: functional, organism-based; conditions: Pyramidal neuron
Outline: (§1)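 Rat hippocampal slices. Sensitization of CA1 neurons to phosphonate depolarization was measured in the QUIS-effect slice assay.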

[12] = species: Rattus norvegicus; experiment: Inhibition of the sensitization of CA1 pyramidal neurons to depolarization by L-AP6 by the compound at a concentration of 16 uM before 4 minutes; type: functional, organism-based; conditions: Pyramidal neuron; outline: as §1

Chain of Metabotropic glutamate receptor 5 (P41594 whole entry): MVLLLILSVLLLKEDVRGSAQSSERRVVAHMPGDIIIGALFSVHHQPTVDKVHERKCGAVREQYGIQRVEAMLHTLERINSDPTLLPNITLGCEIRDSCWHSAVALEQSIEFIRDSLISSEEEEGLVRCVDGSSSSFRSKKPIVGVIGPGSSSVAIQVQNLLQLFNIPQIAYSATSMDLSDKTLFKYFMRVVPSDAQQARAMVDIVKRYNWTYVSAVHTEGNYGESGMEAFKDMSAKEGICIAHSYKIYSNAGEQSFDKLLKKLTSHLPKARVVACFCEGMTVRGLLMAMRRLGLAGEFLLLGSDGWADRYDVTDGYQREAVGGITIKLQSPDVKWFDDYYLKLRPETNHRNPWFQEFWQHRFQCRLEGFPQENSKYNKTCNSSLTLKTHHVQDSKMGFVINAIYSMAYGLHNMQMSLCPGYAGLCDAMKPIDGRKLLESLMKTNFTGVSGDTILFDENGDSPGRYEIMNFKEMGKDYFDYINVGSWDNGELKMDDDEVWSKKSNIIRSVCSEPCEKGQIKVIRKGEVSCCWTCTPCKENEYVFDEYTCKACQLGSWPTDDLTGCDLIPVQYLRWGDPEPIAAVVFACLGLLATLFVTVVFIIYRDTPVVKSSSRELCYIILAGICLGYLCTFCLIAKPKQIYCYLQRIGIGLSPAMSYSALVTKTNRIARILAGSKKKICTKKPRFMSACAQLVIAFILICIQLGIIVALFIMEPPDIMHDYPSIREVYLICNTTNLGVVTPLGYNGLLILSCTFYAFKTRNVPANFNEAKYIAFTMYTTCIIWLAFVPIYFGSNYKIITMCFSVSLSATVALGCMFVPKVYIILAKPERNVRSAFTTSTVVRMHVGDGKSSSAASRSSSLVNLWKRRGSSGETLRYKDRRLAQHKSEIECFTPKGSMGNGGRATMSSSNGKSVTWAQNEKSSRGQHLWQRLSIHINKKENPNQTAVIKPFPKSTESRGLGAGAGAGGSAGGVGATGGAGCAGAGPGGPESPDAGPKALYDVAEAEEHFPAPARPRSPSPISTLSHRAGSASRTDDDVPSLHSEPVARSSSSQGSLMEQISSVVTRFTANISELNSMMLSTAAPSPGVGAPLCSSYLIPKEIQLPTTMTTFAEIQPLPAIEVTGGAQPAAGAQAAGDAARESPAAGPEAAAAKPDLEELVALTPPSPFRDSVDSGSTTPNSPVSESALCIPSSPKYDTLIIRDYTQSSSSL

## N[C@]1(C(=O)O)C[C@H](n2oc(=O)[nH]c2=O)C1
[1]
  IC50: > 10000 µM
[2]
  IC50: 69 µM
[3]
  EC50: 11 µM
[4]
  IC50: > 10000 µM
[5]
  EC50: 18 µM
[6]
  IC50: 7000 µM

## N[C@]1(C(=O)O)C[C@@H](n2oc(=O)[nH]c2=O)C1
[7]
  IC50: > 10000 µM
[8]
  IC50: 390 µM
[9]
  IC50: > 10000 µM
[3]
  EC50: 49 µM
[5]
  EC50: 53 µM

## N[C@@H](Cn1oc(=O)[nH]c1=O)C(=O)O [QUISQUALATE]
[10]
  IC50: 1900 µM
[11]
  IC50: 40 µM
[12]
  IC50: > 10000 µM
